Measurements taken from ChEMBL document CHEMBL4049407, “Positional Scanning Identifies the Molecular Determinants of a High Affinity Multi-Leucine Inhibitor for Furin and PACE4” (J Med Chem, 2017).
Activity calls are given as the source filed them. How the calls were made is not given here. Peptide text beside a SMILES is read from it. * marks the point of attachment. NH(4-amidinobenzyl) = N=C(N)c1ccc(CN*)cc1

Key:
Homo sapiens = species on record: Homo sapiens; experiment: Selectivity index, ratio of Ki for recombinant human furin expressed in drosophila S2 cells to Ki for recombinant human PACE4 expressed in drosophila S2 cells; type: cell-based
Summary of the method: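 Ratio Ki(furin)/Ki(PACE4). […] PACE4 buffer was BisTris pH 6.5; furin buffer was HEPES pH 7.5, or BisTris pH 6.5 for His peptides. Ki fitted by Morrison equation from three independent experiments.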

[1] = target: T1, Proprotein convertase subtilisin/kexin type 6 (Homo sapiens, UniProt P29122); experiment: Inhibition of recombinant human PACE4 expressed in drosophila S2 cells using pyrGlu-Arg-Thr-Lys-Arg-7-amido-4-methylcoumarin as substrate after 60 mins by spectrofluorometry method; type: cell-based
T1 sequence (P29122 whole entry): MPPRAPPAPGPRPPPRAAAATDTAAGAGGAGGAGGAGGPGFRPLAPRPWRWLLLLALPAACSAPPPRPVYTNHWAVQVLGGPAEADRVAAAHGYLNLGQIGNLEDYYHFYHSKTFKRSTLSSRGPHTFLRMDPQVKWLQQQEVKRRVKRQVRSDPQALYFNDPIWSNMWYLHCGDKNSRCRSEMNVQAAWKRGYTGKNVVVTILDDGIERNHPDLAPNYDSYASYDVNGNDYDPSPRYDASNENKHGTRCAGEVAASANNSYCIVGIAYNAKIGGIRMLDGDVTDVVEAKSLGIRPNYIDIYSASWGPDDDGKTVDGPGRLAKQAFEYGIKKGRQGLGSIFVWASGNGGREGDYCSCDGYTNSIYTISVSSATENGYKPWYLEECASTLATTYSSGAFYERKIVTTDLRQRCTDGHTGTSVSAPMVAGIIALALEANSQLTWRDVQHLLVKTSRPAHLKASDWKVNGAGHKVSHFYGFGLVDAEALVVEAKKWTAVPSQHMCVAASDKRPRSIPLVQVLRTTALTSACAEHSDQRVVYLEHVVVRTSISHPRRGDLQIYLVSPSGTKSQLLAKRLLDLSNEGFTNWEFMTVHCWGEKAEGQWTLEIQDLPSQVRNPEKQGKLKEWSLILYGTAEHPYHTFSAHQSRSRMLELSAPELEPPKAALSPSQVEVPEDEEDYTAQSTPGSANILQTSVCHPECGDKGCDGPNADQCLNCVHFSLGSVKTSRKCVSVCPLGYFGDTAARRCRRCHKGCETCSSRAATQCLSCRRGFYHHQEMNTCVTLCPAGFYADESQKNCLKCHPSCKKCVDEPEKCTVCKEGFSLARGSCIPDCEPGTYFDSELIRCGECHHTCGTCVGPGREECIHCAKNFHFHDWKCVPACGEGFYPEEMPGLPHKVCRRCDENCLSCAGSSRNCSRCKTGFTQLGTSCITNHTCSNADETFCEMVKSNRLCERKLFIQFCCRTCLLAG
Summary of the method: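 Human recombinant purified PACE4 at 2 units/100 µL (20.18 nM), in 20 mM BisTris pH 6.5, 1 mM CaCl2, 1.8 mg/mL BSA. Substrate 100 µM, KM 4.035 µM. Inhibitor 1 nM to 10 µM; 60 min at 37°C. Fluorescence ex 370 / em 460 nm. Ki by Morrison tight-binding equation; three independent experiments, mean ± SD.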

DU-145 = experiment: Antiproliferative activity against human DU145 cells assessed as reduction in metabolic activity at 25 to 100 uM after 72 hrs by MTT assay; type: functional, cell-based
Summary of the method: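 First-pass MTT screen of each library peptide on DU145 cells (RPMI 1640, 5% FBS, 1500 cells/well, poly-L-lysine plates). Peptides added 24 h after seeding at 25, 50 and 100 µM in fresh serum medium for 72 h. MTT 1 mg/mL for 4 h; 2-propanol HCl solubilisation. Activity normalised to water vehicle. Mean ± SEM of at least two independent experiments.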

Furin = Furin (Homo sapiens, UniProt P09958); experiment: Inhibition of recombinant human furin expressed in drosophila S2 cells using pyrGlu-Arg-Thr-Lys-Arg-7-amido-4-methylcoumarin as substrate after 60 mins by spectrofluorometry method; type: cell-based
Summary of the method: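 Human recombinant purified furin at 2 units/100 µL (0.54 nM), in 100 mM HEPES pH 7.5, 1 mM CaCl2, 1 mM β-mercaptoethanol, 1.8 mg/mL BSA. His-containing peptides run instead in 20 mM BisTris pH 6.5 with the same additives. Substrate 100 µM, KM 5.04 µM. Inhibitor 1 nM to 10 µM; 60 min at 37°C. Fluorescence ex 370 / em 460 nm. Ki by Morrison equation; triplicate experiments, mean ± SD.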

Sequence of Furin (P09958 whole entry): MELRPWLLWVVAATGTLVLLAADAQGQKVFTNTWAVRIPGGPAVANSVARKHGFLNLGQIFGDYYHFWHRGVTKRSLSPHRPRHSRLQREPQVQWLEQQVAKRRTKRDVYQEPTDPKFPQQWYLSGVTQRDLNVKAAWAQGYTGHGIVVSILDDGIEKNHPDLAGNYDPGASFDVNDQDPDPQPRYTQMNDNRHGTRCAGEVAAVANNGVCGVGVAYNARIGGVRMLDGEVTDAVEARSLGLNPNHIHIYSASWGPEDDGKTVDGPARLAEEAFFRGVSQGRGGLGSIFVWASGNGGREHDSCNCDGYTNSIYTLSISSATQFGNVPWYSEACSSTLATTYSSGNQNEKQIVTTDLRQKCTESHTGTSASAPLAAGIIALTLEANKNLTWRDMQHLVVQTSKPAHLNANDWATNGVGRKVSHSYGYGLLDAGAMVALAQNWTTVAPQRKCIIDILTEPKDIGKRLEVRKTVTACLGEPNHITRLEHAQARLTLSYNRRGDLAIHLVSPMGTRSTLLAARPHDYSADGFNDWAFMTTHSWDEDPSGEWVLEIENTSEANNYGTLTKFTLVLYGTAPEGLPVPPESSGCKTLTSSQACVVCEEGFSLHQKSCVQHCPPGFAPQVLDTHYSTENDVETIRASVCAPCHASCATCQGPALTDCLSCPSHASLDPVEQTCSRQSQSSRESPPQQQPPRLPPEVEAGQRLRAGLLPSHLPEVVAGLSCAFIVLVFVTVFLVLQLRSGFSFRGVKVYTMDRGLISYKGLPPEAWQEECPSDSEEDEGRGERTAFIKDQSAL

Structure (SMILES)	Ratio Ki (Homo sapiens)	Ki [1] [nM]	Activity (DU-145)	Ki (Furin) [nM]
CC(=O)N[C@@H](CC(C)C)C(=O)N[C@@H](CC(C)C)C(=O)N[C@H](C(=O)N[C@@H](CC(C)C)C(=O)N[C@@H](CCCNC(=N)N)C(=O)N[C@H](C(=O)N[C@@H](CCCCN)C(=O)NCc1ccc(C(=N)N)cc1)C(C)C)C(C)C (Ac-LLVLRVK-{NH(4-amidinobenzyl)})	0.8	4	inactive	3
CSCC[C@H](NC(C)=O)C(=O)N[C@@H](CC(C)C)C(=O)N[C@@H](CC(C)C)C(=O)N[C@@H](CC(C)C)C(=O)N[C@@H](CCCNC(=N)N)C(=O)N[C@H](C(=O)N[C@@H](CCCCN)C(=O)NCc1ccc(C(=N)N)cc1)C(C)C (Ac-MLLLRVK-{NH(4-amidinobenzyl)})	1	6	inactive	6
CC(=O)N[C@@H](CC(C)C)C(=O)N[C@@H](CC(C)C)C(=O)N[C@@H](CCC(=O)O)C(=O)N[C@@H](CC(C)C)C(=O)N[C@@H](CCCNC(=N)N)C(=O)N[C@H](C(=O)N[C@@H](CCCCN)C(=O)NCc1ccc(C(=N)N)cc1)C(C)C (Ac-LLELRVK-{NH(4-amidinobenzyl)})	0.8	60	inactive	50
CC(=O)N[C@@H](CC(C)C)C(=O)N[C@@H](CC(C)C)C(=O)N[C@@H](CC(C)C)C(=O)N[C@H](C(=O)N[C@@H](CCCNC(=N)N)C(=O)N[C@H](C(=O)N[C@@H](CCCCN)C(=O)NCc1ccc(C(=N)N)cc1)C(C)C)[C@@H](C)O (Ac-LLLTRVK-{NH(4-amidinobenzyl)})	1.6	2.8	inactive	4.5
CC(=O)N[C@@H](CC(C)C)C(=O)N[C@@H](CC(C)C)C(=O)N[C@@H](CC(C)C)C(=O)N[C@@H](CC(N)=O)C(=O)N[C@@H](CCCNC(=N)N)C(=O)N[C@H](C(=O)N[C@@H](CCCCN)C(=O)NCc1ccc(C(=N)N)cc1)C(C)C (Ac-LLLNRVK-{NH(4-amidinobenzyl)})	1.8	1.7	inactive	3
CC(=O)N[C@@H](CC(C)C)C(=O)N[C@@H](CC(C)C)C(=O)NCC(=O)N[C@@H](CC(C)C)C(=O)N[C@@H](CCCNC(=N)N)C(=O)N[C@H](C(=O)N[C@@H](CCCCN)C(=O)NCc1ccc(C(=N)N)cc1)C(C)C (Ac-LLGLRVK-{NH(4-amidinobenzyl)})	0.8	21	inactive	16.7
CC(=O)N[C@@H](CC(C)C)C(=O)N[C@@H](CC(C)C)C(=O)N[C@H](C(=O)N[C@@H](CC(C)C)C(=O)N[C@@H](CCCNC(=N)N)C(=O)N[C@H](C(=O)N[C@@H](CCCCN)C(=O)NCc1ccc(C(=N)N)cc1)C(C)C)[C@@H](C)O (Ac-LLTLRVK-{NH(4-amidinobenzyl)})	0.5	39	inactive	18
CC(=O)N[C@@H](CC(C)C)C(=O)N[C@@H](CCC(=O)O)C(=O)N[C@@H](CC(C)C)C(=O)N[C@@H](CC(C)C)C(=O)N[C@@H](CCCNC(=N)N)C(=O)N[C@H](C(=O)N[C@@H](CCCCN)C(=O)NCc1ccc(C(=N)N)cc1)C(C)C (Ac-LELLRVK-{NH(4-amidinobenzyl)})	0.5	51	inactive	23
CC(=O)N[C@@H](CC(C)C)C(=O)N[C@@H](CC(C)C)C(=O)N[C@@H](CC(N)=O)C(=O)N[C@@H](CC(C)C)C(=O)N[C@@H](CCCNC(=N)N)C(=O)N[C@H](C(=O)N[C@@H](CCCCN)C(=O)NCc1ccc(C(=N)N)cc1)C(C)C (Ac-LLNLRVK-{NH(4-amidinobenzyl)})	0.7	18	inactive	13
CC(=O)N[C@@H](CC(C)C)C(=O)N[C@@H](CC(=O)O)C(=O)N[C@@H](CC(C)C)C(=O)N[C@@H](CC(C)C)C(=O)N[C@@H](CCCNC(=N)N)C(=O)N[C@H](C(=O)N[C@@H](CCCCN)C(=O)NCc1ccc(C(=N)N)cc1)C(C)C (Ac-LDLLRVK-{NH(4-amidinobenzyl)})	0.6	80	inactive	50
CC(=O)N[C@@H](CCCCN)C(=O)N[C@@H](CC(C)C)C(=O)N[C@@H](CC(C)C)C(=O)N[C@@H](CC(C)C)C(=O)N[C@@H](CCCNC(=N)N)C(=O)N[C@H](C(=O)N[C@@H](CCCCN)C(=O)NCc1ccc(C(=N)N)cc1)C(C)C (Ac-KLLLRVK-{NH(4-amidinobenzyl)})	1.3	0.3	inactive	0.4
CC(=O)N[C@@H](CC(C)C)C(=O)N[C@@H](CC(C)C)C(=O)N[C@@H](CC(C)C)C(=O)N[C@@H](CC(=O)O)C(=O)N[C@@H](CCCNC(=N)N)C(=O)N[C@H](C(=O)N[C@@H](CCCCN)C(=O)NCc1ccc(C(=N)N)cc1)C(C)C (Ac-LLLDRVK-{NH(4-amidinobenzyl)})	0.6	400	inactive	260
CC(=O)NCC(=O)N[C@@H](CC(C)C)C(=O)N[C@@H](CC(C)C)C(=O)N[C@@H](CC(C)C)C(=O)N[C@@H](CCCNC(=N)N)C(=O)N[C@H](C(=O)N[C@@H](CCCCN)C(=O)NCc1ccc(C(=N)N)cc1)C(C)C (Ac-GLLLRVK-{NH(4-amidinobenzyl)})	1	3	inactive	3
CC(=O)N[C@@H](CC(C)C)C(=O)N[C@@H](CC(C)C)C(=O)N[C@@H](Cc1c[nH]c2ccccc12)C(=O)N[C@@H](CC(C)C)C(=O)N[C@@H](CCCNC(=N)N)C(=O)N[C@H](C(=O)N[C@@H](CCCCN)C(=O)NCc1ccc(C(=N)N)cc1)C(C)C (Ac-LLWLRVK-{NH(4-amidinobenzyl)})	0.8	44	inactive	36
CC(=O)N[C@@H](Cc1cnc[nH]1)C(=O)N[C@@H](CC(C)C)C(=O)N[C@@H](CC(C)C)C(=O)N[C@@H](CC(C)C)C(=O)N[C@@H](CCCNC(=N)N)C(=O)N[C@H](C(=O)N[C@@H](CCCCN)C(=O)NCc1ccc(C(=N)N)cc1)C(C)C (Ac-HLLLRVK-{NH(4-amidinobenzyl)})	1.4	1.3	inactive	1.8
CC(=O)N[C@@H](CC(C)C)C(=O)N1CCC[C@H]1C(=O)N[C@@H](CC(C)C)C(=O)N[C@@H](CC(C)C)C(=O)N[C@@H](CCCNC(=N)N)C(=O)N[C@H](C(=O)N[C@@H](CCCCN)C(=O)NCc1ccc(C(=N)N)cc1)C(C)C (Ac-LPLLRVK-{NH(4-amidinobenzyl)})	1.5	1	inactive	1.5
CC(=O)N[C@@H](CC(C)C)C(=O)N[C@@H](CC(C)C)C(=O)N[C@@H](CC(C)C)C(=O)N[C@@H](Cc1ccc(O)cc1)C(=O)N[C@@H](CCCNC(=N)N)C(=O)N[C@H](C(=O)N[C@@H](CCCCN)C(=O)NCc1ccc(C(=N)N)cc1)C(C)C (Ac-LLLYRVK-{NH(4-amidinobenzyl)})	1.6	2	inactive	3.1
